The values that follow come from ChEMBL document CHEMBL2163342, “[18F](R)-5-chloro-1-(1-cyclopropyl-2-methoxyethyl)-3-(4-(2-fluoroethoxy)-2,5-dimethyl phenylamino)pyrazin-2(1H)-one: introduction of N3-phenylpyrazinones as potential CRF-R1 PET imaging agents” (Bioorg Med Chem Lett, 2012).

Data set [1] has as its target T1, Corticotropin-releasing factor receptor 1 (Homo sapiens, UniProt P34998).
T1 sequence (P34998 whole entry): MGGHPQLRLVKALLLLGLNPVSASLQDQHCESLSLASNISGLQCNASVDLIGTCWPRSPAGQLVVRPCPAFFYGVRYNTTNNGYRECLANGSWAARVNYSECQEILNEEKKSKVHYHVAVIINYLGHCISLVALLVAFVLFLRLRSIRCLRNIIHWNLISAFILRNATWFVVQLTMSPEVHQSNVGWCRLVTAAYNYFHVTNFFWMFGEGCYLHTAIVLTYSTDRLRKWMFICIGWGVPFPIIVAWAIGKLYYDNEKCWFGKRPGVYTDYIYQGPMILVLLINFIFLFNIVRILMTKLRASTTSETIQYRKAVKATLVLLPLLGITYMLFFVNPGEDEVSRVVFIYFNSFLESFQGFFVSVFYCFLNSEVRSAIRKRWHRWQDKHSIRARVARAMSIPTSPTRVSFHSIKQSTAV
Kind of data set: Binding affinity to CRFR1 by autoradiography. Put shortly:
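In vitro autoradiography on fresh 20 µm sagittal brain sections from adult male Sprague–Dawley rats. Sections preincubated 10 min in 50 mM HEPES, 10 mM MgCl2, EGTA, pH 7.4, then incubated with 1.3 nM [18F] radioligand at 22–24 °C for 40 min. Washed 2 min in ice-cold PBS, pH 7.4.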

The nature of data set [2]: Metabolic stability in baboon plasma assessed as compound remaining after 9 and 13 mins. It is filed as ADME, cell-free. The settings on record: papio anubis, read-out: Stability.
Data set [3] concerns the target T2, Corticotropin-releasing factor receptor 1 (Rattus norvegicus, UniProt P35353).
T2 sequence (P35353 whole entry): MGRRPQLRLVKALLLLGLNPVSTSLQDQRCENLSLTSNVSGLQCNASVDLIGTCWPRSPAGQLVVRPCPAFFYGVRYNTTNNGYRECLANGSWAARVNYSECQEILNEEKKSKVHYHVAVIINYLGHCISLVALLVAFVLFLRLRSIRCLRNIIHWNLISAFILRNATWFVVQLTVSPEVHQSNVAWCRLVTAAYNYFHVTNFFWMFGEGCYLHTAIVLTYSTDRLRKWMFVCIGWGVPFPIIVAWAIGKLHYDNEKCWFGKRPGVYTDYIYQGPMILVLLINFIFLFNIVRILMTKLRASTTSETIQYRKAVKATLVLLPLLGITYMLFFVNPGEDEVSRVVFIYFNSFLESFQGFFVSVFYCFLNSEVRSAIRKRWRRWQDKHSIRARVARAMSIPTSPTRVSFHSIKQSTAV
As to the kind of experiment: Displacement of [125I]-o-CRF from CRFR1 in rat frontal cortex after 2 hrs by gamma counter. It counts as tissue-based. Put shortly: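 Rat frontal cortex homogenate (25 µg/well), prepared in 50 mM HEPES pH 7.0, 10 mM MgCl2, 2 mM EGTA, protease inhibitors, 0.005% Triton X-100, bacitracin, 0.1% ovalbumin. Incubated with 150 pM [125I]-o-CRF and compounds for 2 h at 21 °C. Separated by rapid filtration on PEI-pretreated glass fiber filters, washed with ice-cold PBS/0.01% Triton X-100. Specific binding inhibition gives Ki.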
For orientation: Displacement assays read how much labelled ligand stays bound in the presence of the test substance.

Data set [4] is described as follows: Octanol-phosphate buffer partition coefficient, log D of the compound at pH 7.4 by shake flask method. It counts as physicochemical. The method, boiled down: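 Shake-flask method. Octanol and 25 mM phosphate buffer (pH ~7.4) mixed and allowed to saturate overnight. Compound (1.0 mg in 1 mL octanol) added to 50 mL octanol-saturated buffer, shaken intensely 30–40 min, then layers left to separate. Each layer analysed twice by HPLC.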

Data set [5] deals with Liver microsomes. Kind of data set: Drug metabolism in rat liver microsomes assessed as compound depletion per mg of protein at 3 uM. It counts as ADME, Microsome. Put shortly:
(§1)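 Liver microsomes (1 mg/ml protein) incubated with 3 µM compound and 1.3 mM NADPH at 37 °C in 100 mM sodium phosphate buffer, pH 7.4. Final solvent 0.015% DMSO, 0.985% acetonitrile. Stopped at 0 and 10 min, compound measured by LC/MS/MS. Reported as depletion rate, pmol/min/mg protein.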
(In general: Liver microsomes are a subcellular fraction often used to study metabolism.)

The target in data set [6] is T3, Corticotropin-releasing factor receptor 1 (Rattus norvegicus) (UniProt P35353).
T3 sequence (whole entry): T2 sequence (P35353 whole entry)
As to the kind of experiment: Binding affinity to CRFR1 in Sprague-Dawley rat cerebellum at 1.3 nM after 40 mins by autoradiography. The note with it: tested as the 18F-labelled form. The method, boiled down:
(§2)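 Fresh 20 µm-thick sagittal brain sections from adult male Sprague–Dawley rats. Sections were preincubated 10 min in 50 mM HEPES, 10 mM MgCl₂, […], pH 7.4, then incubated 40 min at 22–24 °C with 1.3 nM [¹⁸F]-radioligand (1.3 mCi/mL) in the same buffer. Slides were washed 2 min in ice-cold PBS (pH 7.4) and imaged by in vitro autoradiography.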

For data set [7], the target named is T3, Corticotropin-releasing factor receptor 1 (Rattus norvegicus). As to the kind of experiment: Binding affinity to CRFR1 in Sprague-Dawley rat neocortex at 1.3 nM after 40 mins by autoradiography. The note with it: tested as the 18F-labelled form. The method, boiled down: as §2
Data set [8] has as its system Liver microsomes. Kind of data set: Drug metabolism in human liver microsomes assessed as compound depletion per mg of protein at 3 uM. It is filed as ADME, Microsome. Put shortly: as §1
Data set [9] in a line: Unbound fraction in rat plasma after 3 hrs by equilibrium dialysis method. It is filed as ADME, cell-free. The method, boiled down:
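Equilibrium dialysis of rat plasma spiked with compound against isotonic phosphate buffer, 3 h at 37 °C. Buffer and plasma concentrations measured by LC/MS/MS. Unbound fraction taken as the buffer/plasma concentration ratio.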
(In equilibrium dialysis only unbound substance equilibrates across the membrane.)

The next data set relates to Kidney. Kind of data set: Drug uptake in rat kidney measured at 15 and 60 mins. It counts as ADME, tissue-based. The note with it: in vivo, 1 h. The method, boiled down:
(§3)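 Whole-body biodistribution of the [18F]-labelled radioligand in rats, formulated in 10% EtOH/saline. Tissues sampled at 15 and 60 min post-dose. Activity expressed as average % injected dose per gram.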

In a further data set the test system is Muscle tissue. As to the kind of experiment: Drug uptake in rat muscle measured at 15 and 60 mins. It counts as ADME, tissue-based. The settings on record: in vivo, 1 h. The method, boiled down: as §3
For another data set, the system named is Heart. Kind of data set: Drug uptake in rat heart measured at 15 and 60 mins. It is filed as ADME, tissue-based. The note with it: in vivo, 1 h. Put shortly: as §3
A further data set concerns Intestine. Kind of data set: Drug uptake in rat small intestine measured at 15 and 60 mins. It counts as ADME, tissue-based. The note with it: in vivo, 1 h. The method, boiled down:
as §3

A further data set deals with Liver. As to the kind of experiment: Drug uptake in rat liver measured at 15 and 60 mins. The note with it: in vivo, 1 h. It counts as ADME, tissue-based. Put shortly:
as §3

The next data set concerns Spleen. As to the kind of experiment: Drug uptake in rat spleen measured at 15 and 60 mins. The note with it: in vivo, 1 h. It counts as ADME, tissue-based. The method, boiled down: as §3
Another data set relates to Lung. Kind of data set: Drug uptake in rat lung measured at 15 and 60 mins. It counts as ADME, tissue-based. The settings on record: in vivo, 1 h. Put shortly: as §3
The test system of the next data set is Blood. As to the kind of experiment: Drug uptake in rat blood measured at 15 and 60 mins. It counts as ADME, tissue-based. The settings on record: 1 h. Put shortly: as §3
Data set [10] relates to Brain. Kind of data set: Drug uptake in rat brain measured at 15 and 60 mins. It is filed as ADME, tissue-based. The settings on record: in vivo, 1 h. The method, boiled down:
as §3

Data set [11] deals with Brain. As to the kind of experiment: Drug uptake in rat brain up to 10 mins by microPET analysis. It is filed as ADME, tissue-based. The note with it: in vivo. The method, boiled down: (§4)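 In vivo microPET imaging of rat head and neck after dosing with the [18F] radioligand. Brain uptake followed from the first 10 min through 30 min on sagittal images. Skull bone uptake checked for defluorination.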

A short description of data set [12]: Drug uptake in rat tibia measured at 15 and 60 mins. It counts as ADME, tissue-based. The settings on record: in vivo, 1 h. The method, boiled down:
as §3

For data set [13], the system named is Brain. Kind of data set: Drug uptake in rat brain after 10 to 30 mins by microPET analysis. It is filed as ADME, tissue-based. The settings on record: in vivo. The method, boiled down: as §4

The compound `COCCN(CCO[11CH3])Cc1cc(C)nc2c(-c3ccc(Cl)cc3Cl)c(C)nn12` [[11C]DMP-696] yielded a Ki in [1] of 1.7 nM. Also, in data set [2], the remaining at 13 min stood at 50%.
In turn, `COCC(COC)n1cc(Cl)nc(Nc2c(Cl)cc(OCF)cc2Cl)c1=O` yielded a concentration for half-maximal inhibition (IC50) in [3] of 5.4 nM. Moreover, in data set [4], the logD is 3.1.
Take `COC[C@@H](C1CC1)n1cc(Cl)nc(Nc2cc(C)c(OCCF)cc2C)c1=O`: the Drug metabolism stood at 0.12 pmol/min in the data set with Liver microsomes [5] and 0.07 pmol/min with Liver microsomes [8]. The values for the Activity in data set [6] and in [7] were 19% and 18%, respectively. This compound also registered an IC50 in data set [3] of 2.4 nM. Moreover, the logD in data set [4] came to 3.7.
`COC[C@@H](C1CC1)n1cc(Cl)nc(Nc2cc(C)c(OCF)cc2C)c1=O` yielded an IC50 in data set [3] of 4.1 nM. In addition, the logD in data set [4] worked out at 3.1.
`COCC(COC)n1cc(Cl)nc(Nc2c(Cl)cc(OC)cc2Cl)c1=O`: the Drug metabolism with Liver microsomes [5] is 0.17 pmol/min; with Liver microsomes [8] it was 0.03 pmol/min. Besides, the IC50 in data set [3] was determined as 5 nM. This compound also had a logD in data set [4] of 3.4.
Turning to `COC[C@@H](C1CC1)n1cc(Cl)nc(Nc2cc(C)c(OC)cc2C)c1=O`, the Drug metabolism in the data set with Liver microsomes [5] is 0.23 pmol/min; with Liver microsomes [8], 0.17 pmol/min.
Turning to `COC[C@@H](C)n1cc(Cl)nc(Nc2cc(C)c(OC)cc2C)c1=O`, the Drug metabolism was found to be 0.19 pmol/min in the data set on Liver microsomes [5] and 0.06 pmol/min with Liver microsomes [8]. In addition, in [3], the IC50 was found to be 0.88 nM. For the same compound, in data set [4], the log distribution coefficient (logD) turned out to be 3.4.
For `COCC(COC)n1cc(Br)nc(Nc2c(C)cc(OCF)cc2C)c1=O`, the figures for the Drug metabolism with Liver microsomes [5] and in the data set with Liver microsomes [8] were 0.26 pmol/min and 0.22 pmol/min, respectively. Also, the fraction unbound at 3 h in [9] is 0.03. Further, the IC50 in data set [3] stood at 4.3 nM. Further, the logD in data set [4] amounted to 2.9.
Regarding `CCCN(CCC)c1cc(C)nc2c(-c3ccc(N(C)[11CH3])nc3)c(C)nn12`, in data set [1], the affinity corresponds to a Ki of 1.7 nM. The remaining at 13 min in data set [2] turned out to be 50%.
Consider `COCC(COC)n1cc(Br)nc(Nc2c(C)cc(OC)cc2C)c1=O`, for which the fraction unbound at 3 h in [9] came out at 0.03. In data set [3], this compound showed an IC50 of 7.8 nM. In addition, in data set [4], the logD worked out at 2.8.
In turn, `CCC(COC)n1nnc2c(Nc3ccc(O[11CH3])cc3C)nc(C)cc21` (centres undefined) yielded a Ki in [1] of 1.7 nM.
Take `COCC(COC)n1cc(Br)nc(Nc2cc(C)c(OC)cc2C)c1=O`: the Drug metabolism was found to be 0.14 pmol/min with Liver microsomes [5] and 0.07 pmol/min in the data set on Liver microsomes [8]. For the same compound, the IC50 in data set [3] turned out to be 0.68 nM. Moreover, the logD in [4] was 3.8.
Consider `COCC(COC)n1cc(Cl)nc(Nc2c(Cl)cc(OCCF)cc2Cl)c1=O`, for which the Drug metabolism is reported as 0.12 pmol/min in the data set on Liver microsomes [5] and 0.07 pmol/min in the data set on Liver microsomes [8]. In data set [3], the IC50 was 210 nM. For the same compound, the logD in data set [4] turned out to be 3.1.
On to `COCCN(CCOC)c1nc(C)nc2c(-c3ccc([76Br])cc3Cl)c(C)nn12`, for which the Ki in [1] was found to be 2 nM.
As for `COC[C@@H](C1CC1)n1cc(Cl)nc(Nc2cc(C)c(OCC[18F])cc2C)c1=O`, the Drug uptake entry in the data set on Kidney, in the data set with Muscle tissue, in the data set on Heart, in the data set with Intestine, in the data set on Liver and in the data set with Spleen was “Active” in each case. In addition, the Drug uptake result in the data set with Lung is reported as “Active”; in the data set on Blood, “Active”; in the data set with Brain [10], “Active”; in the data set on Brain [11], “Active”; in data set [12], “Active”; in the data set with Brain [13] it was “Not Active”.

The term Ki denotes a dissociation constant, usually derived from enzyme kinetics or from competition with a known ligand. A low value points to tighter binding. The IC50 is the concentration at which inhibition is half-maximal. Lower therefore signals greater potency. Broadly, the logD is the decadic logarithm of the distribution of all forms, ionised or not, between an organic phase and buffer at a given pH. A higher logD goes with a more lipophilic compound. As usually defined, the fraction unbound is free concentration divided by total concentration. A low value points to little free substance.
